# In the library only some 2.6% were active in any assay of this set; here they are far more common.
# Scp-1 inhibitor: blocks human Scp-1 phosphatase activity. AID 493091. Q9GZU7. Recombinant Scp1, phosphopeptide, malachite green phosphate absorbance. inhibition, % at 20 µM. hit rate 0.88% among 340,000;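 active = inhibition above about 50% at 20 µM, limit read from the data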;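 note: plate controls were DMSO wells with enzyme for no effect and wells lacking enzyme for full effect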
# Target sequence (Q9GZU7 76-261 limits assumed): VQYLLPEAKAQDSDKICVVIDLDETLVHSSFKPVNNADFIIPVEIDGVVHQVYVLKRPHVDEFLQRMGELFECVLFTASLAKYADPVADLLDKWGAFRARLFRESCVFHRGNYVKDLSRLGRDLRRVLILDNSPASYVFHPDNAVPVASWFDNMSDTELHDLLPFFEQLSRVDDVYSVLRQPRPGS
#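 System: SCP-1 catalytic domain; Reagent: Phospho 17-mer peptide substrate; Doses: one concentration, 20 µM, with 1.0% DMSO; Incubation: 45 min room-temperature reaction, 5 min colour, 30 min stabiliser; Signal: Phosphate-binding colour reagent, absorbance read at 630 nm.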
# STEP block: STEP (human) phosphatase inhibition; P54829; recombinant STEP, OMFP fluorogenic substrate, fluorescence; inhibition, % at 20 µM; hit rate 0.25% among 360,000; AID 588621;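 active = inhibition at 20 µM, scaled per plate between control wells, above about 37%, limit read from the data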;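 note: 0% = DMSO with enzyme and substrate and 100% = substrate only without enzyme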
#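 Assay system: isolated STEP enzyme / Timing: 20 min at room temperature, dark / Doses: 20 µM, 1% DMSO / Technique: fluorescence intensity, excitation 480 nm, emission 540 nm / Reagent: fluorogenic phosphatase substrate OMFP at 25 µM final / Measure: percent inhibition scaled to no-enzyme and uninhibited-enzyme controls, plate-pattern corrected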
# LMPTP block: LMPTP (human) inhibition; hit rate 0.22% among 360,000; recombinant LMPTP-A, OMFP fluorogenic substrate, fluorescence intensity; P24666; inhibition, % at 20 µM;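 active = compounds that cut the enzyme signal by at least half of the control window in the single-dose screen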;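 note: plate controls were DMSO wells with enzyme plus substrate for no effect and substrate without enzyme for full effect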
# Target sequence (P24666 whole entry, looked up): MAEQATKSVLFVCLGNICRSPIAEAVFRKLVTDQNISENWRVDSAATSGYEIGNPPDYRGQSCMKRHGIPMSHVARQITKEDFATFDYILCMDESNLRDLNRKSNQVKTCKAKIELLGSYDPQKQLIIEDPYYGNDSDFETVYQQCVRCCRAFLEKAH
#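 Test system: LMPTP-A phosphatase enzyme. Amount: LMPTP-A at 0.625 nM final in the reaction. Reagent: OMFP substrate, 400 µM final. Times: 50 min at room temperature. Signal: endpoint fluorescence intensity from OMFP dephosphorylation. Read-out basis: % inhibition. Benchmarks: no-enzyme and uninhibited controls.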
# NadD inh: blocks S. aureus nicotinate mononucleotide adenylyltransferase | inhibition, % at 20 µM | hit rate 0.78% among 360,000 | AID 602399 | purified NadD enzyme, colorimetric absorbance read-out; in the data active = inhibition above about 26%
# rCAG binder: molecules binding r(CAG) RNA repeats | r(CAG) RNA repeat, TO-PRO-1 dye displacement fluorescence | inhibition, % at 3 µM | hit rate 1.3% among 370,000;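 active = inhibition above the plate cutoff, the mean of all test compounds on that plate plus 3 SD, cut at about 35% in these data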;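 note: 0% = DMSO alone and 100% = 100 µM mitoxantrone as full dye displacement; higher means more dye released from RNA so lower well fluorescence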
# NadD conf: NadD (S. aureus) inhibition, single concentration confirmation | hit rate 13% among 2,000 | purified S. aureus NadD, colorimetric enzyme assay | inhibition, % at 20 µM | AID 624309 | shares compounds with NadD inh; in the data active = inhibition mostly above about 42%, no sharp cut-off; inactive = mostly below about 42%
# Active calls of the source: *; . = no result given.
SMILES,Scp-1 inhibitor,STEP block,LMPTP block,NadD inh,rCAG binder,NadD conf
Nc1c(C(=O)O)sc2nc(-c3ccc(F)cc3)cc(-c3ccccc3)c12,-6,2,1,37*,16,29
N#C/C(=C/c1cn(-c2ccccc2)nc1-c1cccc(OCc2ccc(F)cc2)c1)C(=O)NCCCn1ccnc1,5,7,0,37*,7,-4
CCc1cccc2c(C(C)c3ccccc3O)c[nH]c12 (centres undefined),.,.,.,.,6,.
C[C@@H]1CN([C@@H](C)CO)C(=O)CCCn2cc(nn2)CO[C@H]1CN(C)C(=O)Nc1ccc2c(c1)OCO2,.,.,.,.,-1,.
Cc1ccc(C(=O)Nn2c(N)c(S(=O)(=O)c3ccc(C)cc3)c3nc4ccccc4nc32)cc1,7,-1,3,30*,29,32
Cc1cc(-c2cc(C(=O)O)c3ccccc3n2)c(C)s1,1,-1,3,58*,2,13
C(#CC1=CCCCC1)CNCC1CC1,.,.,.,.,1,.
O=C(Cc1ccccc1)Nc1ncnc2c1C(c1ccccc1)c1c(ccc3ccccc13)O2 (centres undefined),-5,0,4,32*,13,31
CCc1ccc(C2=NNC(=Nc3cccc(S(=O)(=O)N(C)C)c3)SC2)cc1,9,7,2,34*,21,24
Cc1nn(Cc2c(Cl)cccc2Cl)c(C)c1NC(=O)c1cnn2c(C(F)F)cc(-c3ccccc3)nc12,-7,2,2,43*,2,1
O=C(CNCc1ccccc1[N+](=O)[O-])N1CCC2(CC1)OCCO2,.,.,.,.,6,.
Cc1cnc(C=NNC(N)=S)c2cccc(N)c12,84*,97*,86*,61*,8,9
Cc1nnc(-c2ccco2)c2cn(-c3cccc(Br)c3)nc12,5,-4,14,37*,14,6
Cc1cccc(NC(=S)N(Cc2ccc(Br)cc2)Cc2ccc(C(=O)O)cc2)c1,-5,3,0,1,21,.
C#CCN(C[C@H]1[C@H](OC(=O)NCC2CCCCC2)[C@H](OC(=O)NCC2CCCCC2)C[C@H]2C(=O)N(c3ccccc3)C(=O)[C@@H]12)S(=O)(=O)c1ccc(C)cc1,.,2,-2,37*,22,21
C=C(CN(C)C)C(=O)c1cc(C)ccc1C,0,3,-1,32*,0,46
Cc1cc[n+]2cc(-c3cccc([N+](=O)[O-])c3)c(-c3cccc([N+](=O)[O-])c3)cc2c1,-4,-2,14,32*,8,6
CC(Nc1nc(-c2ccncc2)nc2ccccc12)c1ccccc1 (centres undefined),-7,0,15,0,1,.
C#CCNC(=O)C[C@H]1C[C@@]2(C(=O)OC)C(=C[C@H](COCc3ccccc3)O[C@@H]2C)N(CCc2ccc(OC)c(OC)c2)C1=O,.,.,.,.,4,.
CCn1cnc2cc(NCc3ccc(OC)cc3)ccc21,-10,3,0,5,-3,.
S=c1[nH]nc(COc2ccc(Cl)cc2)n1C1CCCCC1,3,1,0,35*,5,33
COc1ccc(-c2csc(NC(=S)NC(=O)c3cccs3)n2)cc1Br,-13,-1,2,25*,10,3
CC(C)C[C@H]1CNC(=S)N1C[C@H]1CCCN1C[C@H](Cc1ccc(O)cc1)N1C[C@H](Cc2ccc(O)cc2)N(CC2CCCCCC2)C1=S,.,4,4,44*,12,17
COc1ccc(/C=C/C(=O)NC(=S)Nc2ccc(S(=O)(=O)Nc3cc(OC)ncn3)cc2)cc1,-8,4,0,54*,17,35
O/N=C/c1cc(Br)ccc1OCc1ccccc1F,-9,-3,1,-12,6,.
SMILES,Scp-1 inhibitor,STEP block,LMPTP block,NadD inh,rCAG binder,NadD conf
N[C@H](C(=O)N[C@@H](Cc1ccccc1)C(=O)N1CCC2CCN(S(=O)(=O)c3ccccc3)CC21)c1ccccc1 (some centres undefined),.,.,.,.,3,.
CCOc1cc(/C=N/NC(=O)CNc2ccc(C)cc2)ccc1OC(=O)c1ccccc1,-11,1,1,33*,11,12
COc1ccc(CNCC#Cc2ccc(C(F)(F)F)cc2)c(OC)c1,.,.,.,.,1,.
CSc1nsc(/C=C/Nc2cccc(Cl)c2)c1C#N,-6,9,1,32*,34,0
O=C(NC1CCCCN(Cc2ccc(Cl)cc2)C1=O)c1cc(-c2ccccc2)no1 (centres undefined),.,.,.,.,5,.
CC(COc1cccc(OC(F)(F)F)c1)CN1CCC(C(O)(c2ccccc2)c2ccccc2)CC1 (centres undefined),.,.,.,.,0,.
O=S(=O)(O)c1cc(O)c2ccc(Nc3ccccc3)cc2c1,99*,99*,93*,33*,65*,66*
CCCCCCCCCCCCCCCC[n+]1ccccc1,9,3,0,17,7,.
CCOc1ccc(CCN2C(=S)N([C@@H](CC(C)C)CN3CCCC3CN3C(=S)NC[C@@H]3Cc3ccc(O)cc3)C[C@@H]2CC(C)C)cc1 (some centres undefined),30,-1,5,36*,6,7
Cn1c(=O)oc2ccc(S(=O)(=O)Nc3ccc(Cl)cc3[N+](=O)[O-])cc21,.,.,.,.,19,.
Cc1ccc(Cl)cc1N1CCN(S(=O)(=O)c2ccc3[nH]c(=O)c(=O)[nH]c3c2)CC1,3,2,2,37*,12,49*
Cc1n[nH]c(=O)nc1NCCN(C)C,-5,14,-4,-3,2,.
Cc1ccc2[nH]c(=O)c(C(c3nnnn3C(C)(C)C)N(Cc3ccco3)CC3CCCO3)cc2c1 (centres undefined),-4,1,0,-2,1,.
CN(C)c1ccc(Sc2nnc(NC(=O)Nc3ccc(Cl)cc3Cl)s2)cc1,-17,0,-1,39*,1,7
O=c1[nH]c(C(Cl)Cl)nc2sc3c(c12)CCN(Cc1ccccc1)C3,-2,0,77*,32*,9,59*
CC(C)[C@H]1/C(=C/C2CC2)N2C(=O)C[C@@H](c3ccccc3)N=C2N1Cc1ccc2c(c1)OCO2,.,.,.,.,6,.
C/C(=N\NC(=O)c1ccc(Cl)cc1)c1ccc(Br)s1,6,0,-1,1,0,.
CCOC(=O)C1=C(C)N=c2s/c(=C\c3ccc(OC(C)=O)cc3)c(=O)n2C1/C=C/c1ccccc1 (centres undefined),-5,2,1,30,5,.
CC(C)CNc1cccc2c1S(=O)(=O)N[C@@H](CC(C)C)CO2,.,.,.,.,-1,.
COc1ccc(C)cc1-n1c(SCC(=O)Nc2cc(C)on2)nc2sc(C)c(C)c2c1=O,-13,2,4,36*,10,35
COc1ccc(Oc2c(C)nc(SCC(=O)c3ccc(Cl)cc3)[nH]c2=O)cc1,-4,1,2,9,26,.
C#CCCCN([C@@H](CC(C)C)C(=O)OC)S(=O)(=O)c1ccccc1Br,.,.,.,.,0,.
O=c1[nH]c2cc([N+](=O)[O-])ccc2c2cc(Br)ccc12,.,8,7,38*,21,11

# Screens (PubChem)
